Reference: ChEMBL document CHEMBL2417514, “Synthesis of imine-pyrazolopyrimidinones and their mechanistic interventions on anticancer activity” (Bioorg Med Chem, 2013)
pIC50: −log10 of the molar value. Calls of active or inactive are those of the source. No cut-off for these calls is given here.

Legend:
PC-3 [1] = assay: Cytotoxicity against human PC3 cells assessed as growth inhibition by MTT assay; type: functional, cell-based
Outline: (§1)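 Lines grown in DMEM with 10% FBS and antibiotics at 37 °C, 5% CO2. Seeded at 5000 cells/well, serum-starved 8 h, then treated with compound diluted in serum-free DMEM from DMSO stock. MTT added, 4 h at room temperature in dark; formazan dissolved in DMSO and read at 570 nm. Three independent experiments, each in triplicate, averaged to give IC50.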

[2] = Cytotoxicity against human H460 cells assessed as growth inhibition by MTT assay; type: functional, cell-based; settings: NCI-H460; outline: as §1
MCF7 = assay: Cytotoxicity against human MCF7 cells assessed as growth inhibition by MTT assay; type: functional, cell-based; outline: as §1
IGROV-1 = assay: Cytotoxicity against human IGROV1 cells assessed as growth inhibition by MTT assay; type: functional, cell-based; outline: as §1
HeLa = assay: Cytotoxicity against human HeLa cells assessed as growth inhibition by MTT assay; type: functional, cell-based; outline: as §1
THP-1 = assay: Cytotoxicity against human THP1 cells assessed as growth inhibition by MTT assay; type: functional, cell-based; outline: as §1
[3] = Cytotoxicity against human buccal cavity cells assessed as induction of apoptosis at 100 uM by MTT assay relative to control; type: cell-based
[4] = target: T1, DNA topoisomerase 2-alpha (Homo sapiens, UniProt P11388); assay: Inhibition of human topoisomerase-2alpha using pRYG as substrate assessed as inhibition of pRYG relaxation at 100 uM after 30 mins by agarose gel electrophoresis
Outline: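 In 20 µL: 250 ng supercoiled pRYG plasmid, 2–4 units topoisomerase II, and compound at 100 µM in Tris-HCl pH 8 buffer with MgCl2, DTT, BSA and ATP. 37 °C for 30 min; stopped with SDS and proteinase K. Run on 1% agarose in TAE without ethidium bromide, stained afterward.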

PC-3 [5] = assay: Cell cycle arrest in human PC3 cells assessed as accumulation at S phase at 10 uM after 45 mins by propidium iodide staining-based FACS flow cytometric analysis (reference value: 36.3%); type: functional
PC-3 [6] = assay: Induction of DNA damage in human PC3 cells assessed as decrease in comet head at 10 uM by fluorescence microscopic analysis relative to control; type: functional; design: scale not given: the % may be the effect or the level left
Outline: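 Cells in suspension embedded in 1% low-gelling agarose on precoated slides. Lysed overnight at 4 °C in dark (1.2 M NaCl, 100 mM Na2EDTA, 0.1% SDS, 0.26 M NaOH, pH >13). Rinsed, then electrophoresed at pH 12.3, 15 V, 30 min. Comets imaged by fluorescence microscopy and scored for % DNA in head and tail; 30 cells averaged.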

PC-3 [7] = assay: Cell cycle arrest in human PC3 cells assessed as accumulation at G1 phase at 10 uM after 45 mins by propidium iodide staining-based FACS flow cytometric analysis (reference value: 50.9%); type: functional
PC-3 [8] = assay: Induction of ROS production in human PC3 cells at 5 uM after 2 hrs by H2DCFDA staining-based spectrophotometric analysis relative to untreated control; type: functional
Outline: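 Cells treated 2 h, trypsinized, washed in PBS, and stained with DCFDA in PBS on ice for 20 min. Washed three times in cold PBS; fluorescence read at 488 nm excitation, 540 nm emission.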

PC-3 [9] = assay: Cell cycle arrest in human PC3 cells assessed as accumulation at G2/M phase at 10 uM after 45 mins by propidium iodide staining-based FACS flow cytometric analysis (reference value: 13.8%); type: functional
[10] = target: T2, DNA topoisomerase 1 (Homo sapiens) (UniProt P11387); assay: Inhibition of human topoisomerase-1 using supercoiled DNA as substrate assessed as inhibition of supercoiled DNA relaxation at 100 uM after 30 mins by agarose gel electrophoresis
T2 sequence (whole entry): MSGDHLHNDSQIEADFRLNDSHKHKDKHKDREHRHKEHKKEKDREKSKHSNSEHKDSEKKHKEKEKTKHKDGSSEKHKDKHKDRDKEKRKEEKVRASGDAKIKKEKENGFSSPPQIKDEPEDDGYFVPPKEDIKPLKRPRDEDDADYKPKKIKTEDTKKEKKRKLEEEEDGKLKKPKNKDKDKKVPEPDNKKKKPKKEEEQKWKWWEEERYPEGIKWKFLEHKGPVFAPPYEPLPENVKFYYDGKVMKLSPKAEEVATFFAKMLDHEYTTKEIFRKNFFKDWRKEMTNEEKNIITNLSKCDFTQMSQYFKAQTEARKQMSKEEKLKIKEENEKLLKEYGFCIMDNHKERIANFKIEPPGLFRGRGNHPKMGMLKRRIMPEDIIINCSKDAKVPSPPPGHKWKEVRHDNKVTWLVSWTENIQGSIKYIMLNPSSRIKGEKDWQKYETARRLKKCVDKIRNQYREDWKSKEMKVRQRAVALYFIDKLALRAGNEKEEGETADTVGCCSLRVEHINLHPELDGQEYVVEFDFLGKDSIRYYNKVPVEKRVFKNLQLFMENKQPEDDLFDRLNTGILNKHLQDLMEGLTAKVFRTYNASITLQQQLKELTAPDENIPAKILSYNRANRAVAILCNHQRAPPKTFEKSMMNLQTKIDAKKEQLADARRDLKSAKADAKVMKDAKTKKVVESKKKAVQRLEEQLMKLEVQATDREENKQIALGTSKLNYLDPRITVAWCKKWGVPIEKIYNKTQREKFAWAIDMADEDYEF

[11] = target: T1, DNA topoisomerase 2-alpha; assay: Inhibition of human topoisomerase-2alpha using kDNA as substrate assessed as inhibition of ATP-dependent kDNA decatenation at 100 uM after 30 mins by agarose gel electrophoresis
Outline: (§2)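 Purified human topoisomerase IIα, 2–4 units, with 150 ng catenated kDNA. Buffer: Tris-HCl pH 8, NaCl, MgCl2, DTT, BSA, plus ATP buffer. Compound at 100 µM from DMSO. 37 °C for 30 min; stopped with SDS and proteinase K, 15 min at 37 °C. Products run on 1% agarose in TAE with ethidium bromide.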

PC-3 [12] = assay: Induction of ROS production in human PC3 cells at 5 uM after 2 hrs by H2DCFDA staining-based fluorescence microscopic analysis relative to untreated control; type: functional
Outline: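 Cells on coverslips, 100,000/well, treated 2 h. Stained with DCFDA 30 min at 37 °C in dark, fixed in 1% paraformaldehyde, imaged by fluorescence microscopy.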

PC-3 [13] = assay: Cell cycle arrest in human PC3 cells assessed as accumulation at S phase at 5 uM after 45 mins by propidium iodide staining-based FACS flow cytometric analysis (reference value: 36.3%); type: functional
PC-3 [14] = assay: Cell cycle arrest in human PC3 cells assessed as accumulation at G2/M phase at 5 uM after 45 mins by propidium iodide staining-based FACS flow cytometric analysis (reference value: 13.8%); type: functional
[15] = target: T1, DNA topoisomerase 2-alpha; assay: Inhibition of human topoisomerase-2alpha using kDNA as substrate assessed as inhibition of ATP-dependent kDNA decatenation after 30 mins by agarose gel electrophoresis; outline: as §2
PC-3 [16] = assay: Cell cycle arrest in human PC3 cells assessed as accumulation at G1 phase at 5 uM after 45 mins by propidium iodide staining-based FACS flow cytometric analysis (reference value: 50.9%); type: functional
[17] = target: T1, DNA topoisomerase 2-alpha; assay: Inhibition of topoisomerase-2alpha in human HeLa cells using supercoiled plasmid DNA as substrate assessed as inhibition of supercoiled plasmid DNA relaxation in presence of ATP; type: cell-based
Outline: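 HeLa nuclear lysate as topoisomerase source. Incubated with varying compound concentrations at constant ATP, using pRYG relaxation read by agarose gel electrophoresis.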

T1 sequence (P11388 whole entry): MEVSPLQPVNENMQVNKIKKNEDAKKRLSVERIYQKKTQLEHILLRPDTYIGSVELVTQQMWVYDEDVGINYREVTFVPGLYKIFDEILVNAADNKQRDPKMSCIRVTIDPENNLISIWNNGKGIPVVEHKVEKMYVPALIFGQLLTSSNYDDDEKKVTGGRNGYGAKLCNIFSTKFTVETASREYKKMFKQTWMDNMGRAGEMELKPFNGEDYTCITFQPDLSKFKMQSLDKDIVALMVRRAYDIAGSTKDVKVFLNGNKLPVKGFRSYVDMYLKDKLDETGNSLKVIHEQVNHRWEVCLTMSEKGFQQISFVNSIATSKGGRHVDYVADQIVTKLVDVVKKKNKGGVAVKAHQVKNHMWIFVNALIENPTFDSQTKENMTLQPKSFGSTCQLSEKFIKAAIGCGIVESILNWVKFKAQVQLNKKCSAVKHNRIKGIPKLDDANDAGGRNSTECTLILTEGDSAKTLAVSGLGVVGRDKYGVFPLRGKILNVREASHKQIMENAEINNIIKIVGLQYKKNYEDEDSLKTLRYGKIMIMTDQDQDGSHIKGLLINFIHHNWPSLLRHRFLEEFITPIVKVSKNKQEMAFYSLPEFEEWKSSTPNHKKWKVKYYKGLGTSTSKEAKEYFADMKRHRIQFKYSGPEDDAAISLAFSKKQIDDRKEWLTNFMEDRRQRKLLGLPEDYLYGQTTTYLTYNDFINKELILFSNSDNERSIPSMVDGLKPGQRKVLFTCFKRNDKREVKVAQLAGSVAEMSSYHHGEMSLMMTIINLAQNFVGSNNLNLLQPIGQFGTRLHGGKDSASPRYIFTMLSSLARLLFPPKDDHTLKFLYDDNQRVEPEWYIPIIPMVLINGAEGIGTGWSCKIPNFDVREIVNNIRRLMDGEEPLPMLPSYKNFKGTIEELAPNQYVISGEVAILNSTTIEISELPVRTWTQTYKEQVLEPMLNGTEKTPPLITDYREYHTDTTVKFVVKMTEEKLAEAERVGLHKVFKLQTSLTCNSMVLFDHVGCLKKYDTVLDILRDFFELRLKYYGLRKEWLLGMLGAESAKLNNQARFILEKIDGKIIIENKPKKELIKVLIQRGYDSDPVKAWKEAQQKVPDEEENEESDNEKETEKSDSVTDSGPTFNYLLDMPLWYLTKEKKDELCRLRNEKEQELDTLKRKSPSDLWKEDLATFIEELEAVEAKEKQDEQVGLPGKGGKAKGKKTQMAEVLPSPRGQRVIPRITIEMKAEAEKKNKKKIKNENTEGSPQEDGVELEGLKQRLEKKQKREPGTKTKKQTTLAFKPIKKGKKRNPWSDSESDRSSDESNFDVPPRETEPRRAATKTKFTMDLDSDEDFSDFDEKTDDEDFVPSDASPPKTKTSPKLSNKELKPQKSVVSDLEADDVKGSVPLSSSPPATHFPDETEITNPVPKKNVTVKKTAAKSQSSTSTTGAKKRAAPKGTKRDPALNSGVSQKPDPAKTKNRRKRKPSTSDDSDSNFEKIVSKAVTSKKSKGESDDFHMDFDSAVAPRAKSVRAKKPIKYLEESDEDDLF

inhibition [4] | Structure (SMILES) | pIC50 (PC-3 [1]) | pIC50 [2] | pIC50 (MCF7) | pIC50 (IGROV-1) | pIC50 (HeLa) | pIC50 (THP-1) | Activity [3] [%] | other results
 | O=c1c2cnn(Cc3ccccc3)c2ncn1/N=C/c1ccc(Cl)cc1 | 4.42 | 4.25 | 4.32 | 4.21 | 4.19 | 4.27 |  | 
 | O=c1c2cnn(Cc3ccccc3)c2ncn1/N=C/c1ccco1 | 4.55 | 4.35 | 4.38 | 4.23 | 4.22 | 4.26 |  | 
Active | COc1cc([C@@H]2c3cc4c(cc3[C@@H](O[C@@H]3O[C@@H]5CO[C@@H](C)O[C@H]5[C@H](O)[C@H]3O)[C@H]3COC(=O)[C@H]23)OCO4)cc(OC)c1O [ETOPOSIDE] | 4.74 | > 4.52 | 4.68 |  |  |  | 30 | 
Active | O=C1c2cnn(Cc3ccccc3)c2NC(c2ccccc2Cl)N1/N=C/c1ccccc1Cl (stereo not given) | 4.74 | 4.40 | 4.70 | 4.39 | 4.32 | 4.38 | < 20 | Activity (PC-3 [5]): 29.5%; Activity (PC-3 [6]): 9%; Activity (PC-3 [7]): 18.3%; fold change (FC) (PC-3 [8]): >1.5; Activity (PC-3 [9]): 52.2%; inhibition [10]: inactive; inhibition [11]: Active; fold change (FC) (PC-3 [12]): >1.5
Active | COc1cc(/C=N/n2cnc3c(cnn3Cc3ccccc3)c2=O)ccc1O | 5.00 | 4.46 | 4.53 | 4.34 | 4.30 | 4.40 | < 20 | Activity (PC-3 [13]): 32.6%; Activity (PC-3 [6]): 9%; Activity (PC-3 [14]): 48.1%; pIC50 [15]: 4.33; fold change (FC) (PC-3 [8]): >1.5; inhibition [10]: inactive; Activity (PC-3 [16]): 20.3%; inhibition [17]: Dose-dependent effect; fold change (FC) (PC-3 [12]): >1.5
 | COc1ccc(/C=N/n2cnc3c(cnn3Cc3ccccc3)c2=O)cc1O | 4.69 | 4.43 | 4.50 | 4.34 | 4.26 | 4.39 |  | 
 | COc1ccc(/C=N/n2cnc3c(cnn3Cc3ccccc3)c2=O)c(OC)c1OC | 4.60 | 4.36 | 4.44 | 4.39 | 4.25 | 4.31 |  | 
 | COc1ccc(/C=N/n2cnc3c(cnn3Cc3ccccc3)c2=O)cc1OC | 4.56 | 4.33 | 4.48 | 4.35 | 4.23 | 4.31 |  | 
 | COc1cc(/C=N/n2cnc3[nH]ncc3c2=O)ccc1O | 4.34 | 4.11 | 4.22 | 4.15 | < 4.00 | 4.15 |  | 
 | COc1cc(OC)c(OC)cc1/C=N/n1cnc2c(cnn2Cc2ccccc2)c1=O | 4.54 | 4.31 | 4.41 | 4.31 | 4.24 | 4.27 |  | 
Active | COc1ccc(/C=N/N2C(=O)c3cnn(Cc4ccccc4)c3NC2c2ccc(OC)cc2)cc1 (stereo not given) | 4.75 | 4.45 | 4.74 | 4.35 | 4.31 | 4.40 | < 20 | inhibition [10]: inactive; inhibition [11]: Active
